Experimental data pooled from the literature.
Each line is one published result; the experiments were not run side by side.
Effect on: cell growth or viability

| SMILES | cell line | test | conditions | IC50 |
| --- | --- | --- | --- | --- |
| CCn1c(=O)c(-c2ccc(-c3cncs3)cc2Cl)cc2cnc(Nc3ccc(N4CCN(C)CC4)cc3)nc21 | BXPC-3 | MTT | 24 h | 3.03 µM |
| Nc1ccn([C@@H]2O[C@H](CO)[C@@H](O)C2(F)F)c(=O)n1 | BXPC-3 | MTT | – | 0.028 µM |
| CC(=O)O[C@H]1C(=O)[C@@]2(C)[C@H]([C@H](OC(=O)c3ccccc3)[C@]3(O)C[C@H](OC(=O)[C@H](O)[C@@H](NC(=O)c4ccccc4)c4ccccc4)C(C)=C1C3(C)C)[C@]1(OC(C)=O)CO[C@@H]1C[C@@H]2O | BXPC-3 | fluorescence | 72 h | 0.004 µM |
| Cc1nc(NC(=O)N2CCC[C@H]2C(N)=O)sc1-c1ccnc(C(C)(C)C(F)(F)F)c1 | SW48 | ATP luminescence | 96 h | 0.154 µM |
| CN(C(=O)COC(=O)/C=C/c1cccc([N+](=O)[O-])c1)C1CCS(=O)(=O)C1 (centres unmarked) | DLD-1 | ATP luminescence | 48 h | 1.6 µM |
| CC[C@]1(O)C[C@H]2CN(CCc3c([nH]c4ccccc34)[C@@](C(=O)OC)(c3cc4c(cc3OC)N(C=O)[C@H]3[C@@](O)(C(=O)OC)[C@H](OC(C)=O)[C@]5(CC)C=CCN6CC[C@]43[C@@H]65)C2)C1 | BXPC-3 | fluorescence | 72 h | 0.002 µM |
| COc1cc(Nc2nccc(-c3cnn4nc(OC)ccc34)n2)cc(C(F)(F)F)c1 | NCI-H838 | ATP luminescence | – | 0.47 µM |
| C=C(C)C(=O)Nc1ccc(-c2c(-c3ccc(Oc4nccc(C)n4)c(F)c3)c3c(N)ncnc3n2C)cc1 | MFE-296 | ATP luminescence | 96 h | 0.00996 µM |
| C=C(C)[C@@H]1CC[C@]2(C(=O)O)CC[C@]3(C)[C@H](CC[C@@H]4[C@@]5(C)CC[C@H](O)C(C)(C)[C@@H]5CC[C@]43C)[C@@H]12 | DLD-1 | – | 48 h | 20 µM |
| CC(C)n1ncnc1-c1cn2c(n1)-c1ccc(O[C@@H](C)C(N)=O)cc1OCC2 | SW48 | ATP luminescence | 96 h | 0.021 µM |
| Cc1ccc2[nH]c(=O)c3cc(C(=O)NCCCN(C)Cc4ccccc4)sc3c2c1 | BXPC-3 | MTT | 24 h | 10.1 µM |
| COc1cccc2c1C(=O)c1c(O)c3c(c(O)c1C2=O)C[C@@](O)(C(=O)CO)C[C@@H]3O[C@H]1C[C@H](N)[C@H](O)[C@H](C)O1 | SK-MEL | neutral red | 48 h | 0.7 mg/L |
| CCN1CCN(c2ccc(Nc3cc(N(C)C(=O)Nc4c(Cl)c(OC)cc(OC)c4Cl)ncn3)cc2)CC1 | MFE-296 | ATP luminescence | 96 h | 0.0525 µM |
| CC(C)C[C@H](NC(=O)[C@H](Cc1ccccc1)NC(=O)c1cnccn1)B(O)O | BEN | ATP luminescence | – | 0.068 µM |
